RGS4 block = inhibitors of human RGS4; 0.45% of 310,000 active; HEK293 M3R/RGS4 inducible, Fluo-4 calcium flux; hits give high values; triggered by carbachol at its EC20; P49798; B-score at 10 µM;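 active means B-score, a plate-corrected calcium signal, over three deviations above library mean, with baseline fluorescence within five deviations of library mean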;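 further: RGS4 expression induced by doxycycline in cells with stable M3 receptor; B-score is computed from the integrated fluorescence ratio over baseline after carbachol; higher B-score means a larger calcium signal and so more RGS4 inhibition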
Target sequence (P49798 whole entry, looked up): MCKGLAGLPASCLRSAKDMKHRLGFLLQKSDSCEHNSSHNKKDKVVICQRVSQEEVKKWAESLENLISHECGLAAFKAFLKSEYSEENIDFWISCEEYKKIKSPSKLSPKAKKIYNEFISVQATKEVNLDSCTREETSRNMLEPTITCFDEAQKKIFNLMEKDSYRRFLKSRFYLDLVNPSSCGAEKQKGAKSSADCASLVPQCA
MrgX1 antagonist = human MrgX1 receptor antagonism, primary screen; 1.3% of 310,000 active; MRGX1-HEK293 calcium flux, Fluo-4, BAM8-22 antagonism; hits give low values; B-score at 10 µM;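 active means calcium-response B-score plate-corrected more than 3 library SD below zero, starting fluorescence within 5 deviations, no agonist response on first addition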;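 further: peak minus trough fluorescence over baseline after final BAM8-22 challenge near maximal dose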
Target sequence (Q96LB2 whole entry, looked up): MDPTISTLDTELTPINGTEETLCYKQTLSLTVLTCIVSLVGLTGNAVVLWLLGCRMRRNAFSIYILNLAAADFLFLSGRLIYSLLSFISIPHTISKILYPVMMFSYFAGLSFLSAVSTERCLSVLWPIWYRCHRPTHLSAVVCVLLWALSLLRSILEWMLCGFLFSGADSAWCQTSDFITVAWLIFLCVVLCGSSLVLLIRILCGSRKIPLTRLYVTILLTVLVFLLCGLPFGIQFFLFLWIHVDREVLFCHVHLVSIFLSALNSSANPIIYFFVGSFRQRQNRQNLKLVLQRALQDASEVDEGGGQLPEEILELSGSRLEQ
RGS4 act = RGS4 potentiation or activation; HEK293 M3R/inducible RGS4, carbachol calcium flux Fluo4; hits give low values; B-score at 10 µM; 0.92% of 310,000 active; AID 463111;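 active means B-score of the integrated calcium signal more than 4 SD below the library mean, with starting fluorescence not abnormally high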;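 further: negative B-score means reduced calcium response which marks RGS4 activation or potentiation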
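System – HEK293 FlpIn-TREx cells, stable M3R, doxycycline-inducible RGS4 · Reagent – ECmax carbachol challenge · Times – compound preincubation 20 min at room temperature before agonist · Technique – Fluo4 fluorescence kinetic imaging of calcium · Measure – B score of integrated Fluo4 ratio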
MrgX1 PAM = human MrgX1 positive allosteric modulation, primary screen | 0.63% of 310,000 active | B-score at 10 µM | MrgX1-HEK293, Fluo-4 calcium flux, FDSS; hits give high values | Q96LB2;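 active means plate-corrected calcium response at least 3 library SD above typical, normal starting fluorescence, not activating the receptor alone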;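 further: compound read alongside a low EC10 to EC30 dose of BAM8-22 agonist; peak minus trough fluorescence over baseline measured at the second addition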
MrgX1 ag = agonists of human MrgX1 receptor. B-score at 10 µM. MrgX1-HEK293 cells, Fluo-4 calcium fluorescence, agonist mode; hits give high values. 0.44% of 310,000 active. Q96LB2;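 active means calcium response B-score plate-corrected fluorescence ratio at least 3 library SD, with starting fluorescence B-score inside 5 SD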
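System – MrgX1-expressing HEK293 cells · Incubation – cells plated overnight, dye loaded 0.5 h 37 °C, 0.5 h room temperature · Technique – kinetic Fluo-4 NW fluorescence of intracellular calcium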
MrgX1 antag conf = reconfirmed antagonist of human MrgX1 receptor signaling; 19% of 2,300 active; remaining BAM8-22 calcium response % of control (hits give low values), % at 10 µM; MrgX1-HEK293, BAM8-22 calcium flux, Fluo-4; hits give low values; shares compounds with MrgX1 antagonist;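 active means remaining agonist calcium response no higher than 100% minus 3 SD of agonist-only control wells, with starting fluorescence near control levels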;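 further: agonist BAM8-22 given at a near maximal EC90 to ECmax level; peak minus minimum fluorescence divided by baseline after agonist addition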
HEK293 Ca flux = MrgX1 antagonist counter-screen hit in parental HEK293 cells; shares compounds with MrgX1 antagonist; Fluo-4 calcium fluorescence, FDSS; fluorescence ratio F(max-min)/F0 at 10 µM; 2% of 4,000 active; AID 624111;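 active means duplicate-averaged calcium fluorescence ratio at least three times the standard deviation of buffer wells, a nonspecific response in parental cells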
HEK293 Ca counter = counter-screen for MrgX1 allosteric activators: effect in parental HEK293 cells; shares compounds with MrgX1 antagonist; parental HEK293 calcium flux, Fluo-4 fluorescence ratio; hits give high values; fluorescence ratio F(max-min)/F0 at 10 µM; 0.4% of 4,000 active; AID 624114;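 active means calcium fluorescence ratio, averaged over duplicates, at least 3 SD of the buffer-well ratio, meaning a nonspecific response in receptor-free cells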;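 further: untransfected parental HEK293 lacking MrgX1 used as counterscreen for MrgX1 allosteric activators; fluorescence change taken during the second addition on a kinetic imager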
HEK293 Ca cntr2 = MrgX1 activator counter-screen hit in parental HEK293 cells | shares compounds with MrgX1 antagonist | Fluo-4 calcium fluorescence (FDSS); hits give high values | fluorescence ratio F(max-min)/F0 at 10 µM | 8.7% of 4,000 active | AID 624115;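 active means calcium fluorescence ratio at least three times the spread of buffer wells, meaning a non-specific response in parental cells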
Hits are given with their value; ! = not confirmed by another sample. Hits are enriched below; roughly 3.5% of the tested compounds scored in any of these assays.

For Cc1cc(C(=O)NNC(=O)/C=C/c2ccccc2Cl)c(C)o1 the results were RGS4 block inactive, MrgX1 antagonist -14.9, RGS4 act inactive, MrgX1 PAM inactive, MrgX1 ag inactive, MrgX1 antag conf inactive, HEK293 Ca flux inactive, HEK293 Ca counter inactive and HEK293 Ca cntr2 inactive.
`COc1ccccc1NS(=O)(=O)c1cc(NC(=O)Nc2cccc(C)c2)ccc1N1CCCCC1` gave RGS4 block inactive, MrgX1 antagonist inactive, RGS4 act inactive, MrgX1 PAM inactive and MrgX1 ag inactive.
Cc1ccc(OCC(=O)N/N=C2/SCC(=O)N2Cc2ccccc2)cc1 was read as RGS4 block inactive, MrgX1 antagonist -21, RGS4 act inactive, MrgX1 PAM inactive, MrgX1 ag inactive, MrgX1 antag conf inactive, HEK293 Ca flux inactive, HEK293 Ca counter inactive and HEK293 Ca cntr2 inactive.
For O=C(NCCc1ccc(Cl)cc1)C1CCN(S(=O)(=O)N2CCCC2)CC1 the results were RGS4 block inactive, MrgX1 antagonist -5.74, RGS4 act inactive, MrgX1 PAM inactive, MrgX1 ag inactive, MrgX1 antag conf inactive, HEK293 Ca flux inactive, HEK293 Ca counter inactive and HEK293 Ca cntr2 inactive.
COC(=O)c1[nH]c2ccccc2c1NC(=O)CN1CCCCCC1 was read as RGS4 block inactive, MrgX1 antagonist inactive, RGS4 act inactive, MrgX1 PAM inactive and MrgX1 ag inactive.
For CC1CCCN(C(=O)CN(C)S(=O)(=O)c2cccc3nsnc23)C1 (stereo not drawn) the results were RGS4 block inactive, MrgX1 antagonist inactive, RGS4 act inactive, MrgX1 PAM inactive and MrgX1 ag inactive.
Screening COc1ccc(C(=O)N[C@H](C(=O)OCC(=O)NC(=O)c2cccn2C)C(C)C)cc1 returned RGS4 block inactive, MrgX1 antagonist -4.8, RGS4 act inactive, MrgX1 PAM inactive, MrgX1 ag inactive, MrgX1 antag conf inactive, HEK293 Ca flux inactive, HEK293 Ca counter inactive and HEK293 Ca cntr2 inactive.
COc1cc(NS(C)(=O)=O)ccc1Nc1c2ccccc2nc2ccccc12 was read as MrgX1 antagonist -6.7, MrgX1 PAM inactive, MrgX1 ag inactive, MrgX1 antag conf inactive, HEK293 Ca flux inactive, HEK293 Ca counter inactive and HEK293 Ca cntr2 inactive.
`O/N=C(\CN1CCCCC1)c1ccccc1` gave RGS4 block inactive, MrgX1 antagonist inactive, RGS4 act inactive, MrgX1 PAM inactive and MrgX1 ag inactive.
For COc1cc(C2CC(c3ccccc3)=NN2c2ccccc2)ccc1OCC(=O)O (stereo not drawn) the results were RGS4 block inactive, MrgX1 antagonist inactive, RGS4 act inactive, MrgX1 PAM inactive and MrgX1 ag inactive.
Screening Cc1ccc(-c2nc(NC(=O)CSc3nnnn3-c3ccccc3)ns2)cc1 returned RGS4 block inactive, MrgX1 antagonist -6.7, RGS4 act inactive, MrgX1 PAM inactive, MrgX1 ag inactive, MrgX1 antag conf inactive, HEK293 Ca flux inactive, HEK293 Ca counter inactive and HEK293 Ca cntr2 inactive.
`Cc1cc(C)cc(NC(=S)Nc2ccc(Cl)c(Cl)c2)c1` gave RGS4 block inactive, MrgX1 antagonist inactive, RGS4 act inactive, MrgX1 PAM inactive and MrgX1 ag inactive.
CC(C)CCn1cnc2c([nH]c3cccc(Cl)c32)c1=O was read as RGS4 block inactive, MrgX1 antagonist -5.8, RGS4 act inactive, MrgX1 PAM inactive, MrgX1 ag inactive, MrgX1 antag conf inactive, HEK293 Ca flux inactive, HEK293 Ca counter inactive and HEK293 Ca cntr2 inactive.
`COC(=O)c1cc(OC)c(OC)cc1NC(=S)N1CCN(C/C=C/c2ccccc2)CC1` gave RGS4 block inactive, MrgX1 antagonist inactive, RGS4 act inactive, MrgX1 PAM inactive and MrgX1 ag inactive.

Screening data deposited in PubChem by Johns Hopkins Ion Channel Center.
